# Test results published in ChEMBL document CHEMBL3877262, “Synthesis and antioxidant evaluation of desmethylxanthohumol analogs and their dimers” (Eur J Med Chem, 2017).
# Calls of active or inactive are those of the source. No cut-off for these calls is given here.
# Columns and labels:
# [1] = Antioxidant activity against H2O2-induced oxidative stress in rat PC12 cells assessed as viable cells at 100 uM pretreated for 0.5 hrs followed by H2O2 challenge measured after 2 hrs by MTT assay (reference value: 25.47%); format: functional; conditions: PC-12, read-out: Activity
# [2] = Cytotoxicity against HUVEC measured after 48 hrs by MTT assay; format: toxicity, cell-based; conditions: human, HUVEC cells
# Method in brief: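 HUVECs were seeded at 5×10^3 cells/well for 24 h, then exposed to compounds dissolved in DMSO for 48 h. MTT (5 mg/ml) was added for 4 h, cells solubilized in DMSO and OD read at 490 nm. IC50 was derived from mean OD of triplicate tests.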
# Rattus norvegicus [3] = species: Rattus norvegicus; assay: Cytotoxicity against rat PC12 cells at 200 uM measured after 48 hrs by MTT assay; format: toxicity, cell-based; conditions: pc-12, 48 h
# Rattus norvegicus [4] = species: Rattus norvegicus; assay: Cytotoxicity against rat PC12 cells at 100 uM measured after 48 hrs by MTT assay; format: toxicity, cell-based; conditions: pc-12, 48 h
# PC-12 [5] = assay: Cytoprotective activity against H2O2-induced oxidative stress in rat PC12 cells assessed as morphological changes at 10 uM pretreated for 0.5 hrs followed by H2O2 challenge measured after 2 hrs; format: functional, cell-based
# Method in brief: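 PC12 cells were handled as in the H2O2/MTT model: compound at 10 µM for 0.5 h, then H2O2 (100 µM) for 2 h. Morphology (shrinkage, blebbing) was viewed at 200×. Control cells received medium with 0.1% DMSO only. Gallic acid (10 µM) was the positive control.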
# PC-12 [6] = assay: Cytoprotective activity against H2O2-induced oxidative stress in rat PC12 cells assessed as viable cells at 10 uM pretreated for 0.5 hrs followed by H2O2 challenge measured after 2 hrs by Annexin-V-FITC/propidium iodide staining based flow cytometry (reference value: 94.1 %); format: functional; conditions: read-out: Activity
# PC-12 [7] = assay: Cytoprotective activity against H2O2-induced oxidative stress in rat PC12 cells assessed as early apoptotic cells at 10 uM pretreated for 0.5 hrs followed by H2O2 challenge measured after 2 hrs by Annexin-V-FITC/propidium iodide staining based flow cytometry (reference value: 1.1 %); format: functional
# PC-12 [8] = assay: Cytoprotective activity against H2O2-induced oxidative stress in rat PC12 cells assessed as late apoptotic cells at 10 uM pretreated for 0.5 hrs followed by H2O2 challenge measured after 2 hrs by Annexin-V-FITC/propidium iodide staining based flow cytometry (reference value: 2.3 %); format: functional
# PC-12 [9] = assay: Cytoprotective activity against H2O2-induced oxidative stress in rat PC12 cells assessed as necrotic cells at 10 uM pretreated for 0.5 hrs followed by H2O2 challenge measured after 2 hrs by Annexin-V-FITC/propidium iodide staining based flow cytometry (reference value: 2.4 %); format: functional
# PC-12 [10] = assay: Cytoprotective activity against H2O2-induced oxidative stress in rat PC12 cells assessed as lactate dehydrogenase release at 10 uM pretreated for 30 mins followed by H2O2 challenge measured after 2 hrs by spectrophotometric method (reference value: 479.77 U/L); format: functional
# [11] = Antioxidant activity against H2O2-induced oxidative stress in rat PC12 cells assessed as 8-OHdG level at 10 uM pretreated for 0.5 hrs followed by H2O2 challenge measured after 2 hrs (reference value: 123.97 ng/L); format: functional, PC-12
# [12] = Antioxidant activity against H2O2-induced oxidative stress in rat PC12 cells assessed as GSH level per gram of protein at 10 uM pretreated for 0.5 hrs followed by H2O2 challenge measured after 2 hrs by GSH peroxidase assay (reference value: 59.93 umol); format: functional, PC-12
# [13] = Antioxidant activity assessed as vitamin-c equivalent measured after 20 mins by FRAP assay; format: functional
# [14] = Antioxidant activity assessed as ABTS radical scavenging activity measured after 10 mins by ABTS assay; format: functional
# Method in brief: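 ABTS (10 mM in sodium acetate) oxidised with H2O2 and held 12 h in the dark. It was diluted to A650 0.70 and mixed with compound, shaken 30 s, and A650 read after 10 min. EC50 by nonlinear regression from three independent experiments.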
compound,measurement,setting,value
CC1(C)C=Cc2c(O)c(Cc3c(O)c4c(c(C(=O)/C=C/c5ccc(O)cc5O)c3O)OC(C)(C)C=C4)c(O)c(C(=O)/C=C/c3ccc(O)cc3O)c2O1,viability at 100 µM,[1],43.4%
CC(C)=CCc1c(O)cc(O)c(C(=O)/C=C/c2ccc(O)cc2)c1O [DEMETHYLXANTHOHUMOL],IC50 at 48 h,[2],18.9 µM
same,Activity,Rattus norvegicus [3],Toxic
same,Activity,Rattus norvegicus [4],Toxic
CC1(C)C=Cc2c(O)c(Cc3c(O)c4c(c(C(=O)/C=C/c5ccc(O)c(O)c5O)c3O)OC(C)(C)C=C4)c(O)c(C(=O)/C=C/c3ccc(O)c(O)c3O)c2O1,viability at 100 µM,[1],85.2%
same,Activity,PC-12 [5],Active
same,viability at 10 µM,PC-12 [6],95.6%
same,Activity,PC-12 [7],1.1%
same,Activity,PC-12 [8],2.7%
same,Activity,PC-12 [9],0.5%
same,Activity,PC-12 [10],251.45 U/L
same,Activity,[11],62.8 ng/L
same,Activity,[12],105.71 µmol
same,Activity,[13],648 mgequiv/mmol
same,EC50,[14],0.54 µM
O=C(O)c1cc(O)c(O)c(O)c1 [GALLIC ACID],viability at 100 µM,[1],88.9%
same,viability at 10 µM,PC-12 [6],81.9%
same,Activity,PC-12 [7],0.5%
same,Activity,PC-12 [8],13.4%
same,Activity,PC-12 [9],4.2%
same,Activity,PC-12 [10],326.59 U/L
same,Activity,[11],85.7 ng/L
same,Activity,[12],99.73 µmol
same,Activity,[13],531 mgequiv/mmol
same,EC50,[14],0.35 µM
CC1(C)C=Cc2c(O)cc(O)c(C(=O)/C=C/c3cccc(O)c3O)c2O1,viability at 100 µM,[1],54.5%
CC1(C)C=Cc2c(O)c(Cc3c(O)c4c(c(C(=O)/C=C/c5cccc(O)c5O)c3O)OC(C)(C)C=C4)c(O)c(C(=O)/C=C/c3cccc(O)c3O)c2O1,viability at 100 µM,[1],77.5%
CC1(C)C=Cc2c(O)cc(O)c(C(=O)/C=C/c3ccc(O)cc3)c2O1,IC50 at 48 h,[2],41.1 µM
same,Activity,Rattus norvegicus [3],Toxic
same,Activity,Rattus norvegicus [4],Toxic
same,viability at 100 µM,[1],20.6%
CC1(C)C=Cc2c(O)c(Cc3c(O)c4c(c(C(=O)/C=C/c5ccc(O)cc5)c3O)OC(C)(C)C=C4)c(O)c(C(=O)/C=C/c3ccc(O)cc3)c2O1,viability at 100 µM,[1],44.9%
CC1(C)C=Cc2c(O)cc(O)c(C(=O)/C=C/c3ccc(O)c(O)c3O)c2O1,viability at 100 µM,[1],84%
CC1(C)C=Cc2c(O)cc(O)c(C(=O)/C=C/c3ccc(O)cc3O)c2O1,viability at 100 µM,[1],24.1%
